Source: ChEMBL document CHEMBL1124366, “Synthesis and biological properties of N63-carboxamides of teicoplanin antibiotics. Structure-activity relationships” (J Med Chem, 1989)
In brackets after ≈: the same amount, converted by molar mass.

Columns and labels:
Bacteria = assay: Minimum inhibitory concentration of compound against Gram negative bacteria; assay type: functional
Streptococcus pyogenes [1] = assay: Subcutaneously administration into mice infected with Streptococcus pyogenes C 203; assay type: functional; conditions: sc
Procedure, shortened: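 Mice (five per treatment group, five groups) infected intraperitoneally with about 10⁵ cells of Strep. pyogenes C 203, about 100× the LD50. ED50 (mg/kg) was calculated from the percentage of mice surviving at each dose on day 7.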

[2] = test system: Staphylococcus epidermidis; assay: In vitro minimum inhibitory concentration against Staphylococcus epidermis ATCC 12228; assay type: functional
Staphylococcus aureus = assay: In vitro minimum inhibitory concentration against Staphylococcus aureus Tour; assay type: functional
Streptococcus pneumoniae = assay: In vitro minimum inhibitory concentration against Streptococcus pneumoniae UC41; assay type: functional
Streptococcus pyogenes [3] = assay: In vitro minimum inhibitory concentration against Streptococcus pyogenes C 203; assay type: functional
Enterococcus faecalis = assay: In vitro minimum inhibitory concentration against Streptococcus faecalis ATCC 7080; assay type: functional
Gram-negative bacteria = assay: Minimum inhibitory concentration of compound against Gram negative bacteria

| Structure (SMILES) | MIC (Bacteria) | ED50 (Streptococcus pyogenes [1]) | MIC [2] | MIC (Staphylococcus aureus) | MIC (Streptococcus pneumoniae) | MIC (Streptococcus pyogenes [3]) | MIC (Enterococcus faecalis) | MIC (Gram-negative bacteria) |
| --- | --- | --- | --- | --- | --- | --- | --- | --- |
| CC(=O)N[C@@H]1[C@H](O[C@@H]2c3ccc(c(Cl)c3)Oc3cc4cc(c3O)Oc3ccc(cc3Cl)C[C@H]3NC(=O)[C@H](N)c5ccc(O)c(c5)Oc5cc(O)cc(c5)[C@H](NC3=O)C(=O)N[C@H]4C(=O)N[C@H]3C(=O)N[C@@H]2C(=O)N[C@H](C(=O)O)c2cc(O)cc(O[C@H]4O[C@H](CO)[C@@H](O)[C@@H](O)[C@@H]4O)c2-c2cc3ccc2O)O[C@@H](CO)[C@@H](O)[C@@H]1O | > 128 µg/mL | 2.64 mg/kg | 0.25 µg/mL (≈ 0.16 µM) | 0.25 µg/mL (≈ 0.16 µM) | 0.5 µg/mL (≈ 0.32 µM) | 0.12 µg/mL (≈ 0.0767 µM) | 0.5 µg/mL (≈ 0.32 µM) | – |
| CC(=O)N[C@@H]1[C@H](O[C@@H]2c3ccc(c(Cl)c3)Oc3cc4cc(c3O)Oc3ccc(cc3Cl)C[C@H]3NC(=O)[C@H](N)c5ccc(O)c(c5)Oc5cc(O)cc(c5)[C@H](NC3=O)C(=O)N[C@H]4C(=O)N[C@H]3C(=O)N[C@@H]2C(=O)N[C@H](C(=O)NCCN2CCCC2)c2cc(O)cc(O[C@H]4O[C@H](CO)[C@@H](O)[C@@H](O)[C@@H]4O)c2-c2cc3ccc2O)O[C@@H](CO)[C@@H](O)[C@@H]1O | – | 0.41 mg/kg | 0.25 µg/mL (≈ 0.151 µM) | 0.25 µg/mL (≈ 0.151 µM) | 0.5 µg/mL (≈ 0.301 µM) | 0.12 µg/mL (≈ 0.0723 µM) | 0.5 µg/mL (≈ 0.301 µM) | > 128 µg/mL |
| CCCCN(CCCC)CCCNC(=O)[C@H]1NC(=O)[C@H]2NC(=O)[C@H](NC(=O)[C@@H]3NC(=O)[C@H]4NC(=O)[C@@H](Cc5ccc(c(Cl)c5)Oc5cc3cc(c5O)Oc3ccc(cc3Cl)[C@H]2O[C@@H]2O[C@@H](CO)[C@@H](O)[C@H](O)[C@@H]2NC(C)=O)NC(=O)[C@H](N)c2ccc(O)c(c2)Oc2cc(O)cc4c2)c2ccc(O)c(c2)-c2c(O[C@H]3O[C@H](CO)[C@@H](O)[C@@H](O)[C@@H]3O)cc(O)cc21 | – | 0.18 mg/kg | 0.06 µg/mL (≈ 0.0346 µM) | 1 µg/mL (≈ 0.577 µM) | 0.5 µg/mL (≈ 0.289 µM) | 0.12 µg/mL (≈ 0.0693 µM) | 0.5 µg/mL (≈ 0.289 µM) | > 128 µg/mL |
| CC(=O)N[C@@H]1[C@H](O[C@@H]2c3ccc(c(Cl)c3)Oc3cc4cc(c3O)Oc3ccc(cc3Cl)C[C@H]3NC(=O)[C@H](N)c5ccc(O)c(c5)Oc5cc(O)cc(c5)[C@H](NC3=O)C(=O)N[C@H]4C(=O)N[C@H]3C(=O)N[C@@H]2C(=O)N[C@H](C(=O)NCCCN(C)C)c2cc(O)cc(O[C@H]4O[C@H](CO)[C@@H](O)[C@@H](O)[C@@H]4O)c2-c2cc3ccc2O)O[C@@H](CO)[C@@H](O)[C@@H]1O | – | 0.81 mg/kg | 0.12 µg/mL (≈ 0.0728 µM) | 0.5 µg/mL (≈ 0.303 µM) | 0.5 µg/mL (≈ 0.303 µM) | 0.12 µg/mL (≈ 0.0728 µM) | 1 µg/mL (≈ 0.607 µM) | > 128 µg/mL |
| CCN(CC)CCCNC(=O)[C@H]1NC(=O)[C@H]2NC(=O)[C@H](NC(=O)[C@@H]3NC(=O)[C@H]4NC(=O)[C@@H](Cc5ccc(c(Cl)c5)Oc5cc3cc(c5O)Oc3ccc(cc3Cl)[C@H]2O[C@@H]2O[C@@H](CO)[C@@H](O)[C@H](O)[C@@H]2NC(C)=O)NC(=O)[C@H](N)c2ccc(O)c(c2)Oc2cc(O)cc4c2)c2ccc(O)c(c2)-c2c(O[C@H]3O[C@H](CO)[C@@H](O)[C@@H](O)[C@@H]3O)cc(O)cc21 | – | 0.3 mg/kg | 0.06 µg/mL (≈ 0.0358 µM) | 0.25 µg/mL (≈ 0.149 µM) | 0.5 µg/mL (≈ 0.298 µM) | 0.12 µg/mL (≈ 0.0716 µM) | 0.5 µg/mL (≈ 0.298 µM) | > 128 µg/mL |
